Here are results for five compounds from ChEMBL document CHEMBL1152659, “Removal of the 20-methyl group from 2-methylene-19-nor-(20S)-1alpha,25-dihydroxyvitamin D(3) (2MD) selectively eliminates bone calcium mobilization activity” (Bioorg Med Chem, 2009).

Test [1] concerns Rattus norvegicus. Kind of test: Effect on intestinal calcium transport in weanling Sprague-Dawley rat assessed as ratio of serosal to mucosal calcium level at 7020 pmol/day, ip administered for 4 consecutive days measured 24 hrs after last dose by everted gut sac method. In kind it is functional. The procedure, abridged:
(§1)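 Same rats and regimen: low/normal Ca diet cycling, then four i.p. doses about 24 h apart during the final 0.02% Ca week. First 10 cm of intestine taken 24 h after the last dose; Ca transport measured by everted gut sac.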

Test [2] addresses T1, Vitamin D3 receptor (Rattus norvegicus, UniProt P13053).
T1 sequence (P13053 whole entry): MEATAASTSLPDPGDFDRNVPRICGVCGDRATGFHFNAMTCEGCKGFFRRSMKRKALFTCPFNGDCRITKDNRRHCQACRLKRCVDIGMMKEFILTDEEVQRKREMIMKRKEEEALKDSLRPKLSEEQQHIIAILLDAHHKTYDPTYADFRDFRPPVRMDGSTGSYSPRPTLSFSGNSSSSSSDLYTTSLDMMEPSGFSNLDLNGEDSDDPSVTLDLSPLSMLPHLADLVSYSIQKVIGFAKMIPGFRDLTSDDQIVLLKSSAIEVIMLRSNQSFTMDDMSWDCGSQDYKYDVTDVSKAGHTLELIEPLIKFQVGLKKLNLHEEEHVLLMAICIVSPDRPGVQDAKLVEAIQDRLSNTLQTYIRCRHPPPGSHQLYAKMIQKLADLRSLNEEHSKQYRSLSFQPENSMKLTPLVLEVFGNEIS
As to the kind of experiment: Displacement of radiolabeled 1-alpha,25-(OH)2D3 from rat recombinant full length VDR.

Test [3] concerns the target T2, Vitamin D3 receptor (Rattus norvegicus) (UniProt P13053).
T2 sequence (whole entry): T1 sequence (P13053 whole entry)
As to the kind of experiment: Ratio of compound Ki to [3H]1-alpha,25-(OH)2D3 Ki for rat recombinant full length VDR.

The subject of test [4] is HL-60. As to the kind of experiment: Induction of differentiation of human HL60 promyelocytes into monocytes after 4 days by NBT reduction assay. It counts as functional, cell-based. Conditions: HL-60, 96 h.
For test [5], the system named is HL-60. Kind of test: Ratio of compound ED50 to [3H]1-alpha,25-(OH)2D3 ED50 for induction of differentiation of human HL60 promyelocytes into monocytes after 4 days by NBT reduction assay. In kind it is functional.
For test [6], the target named is T1, Vitamin D3 receptor. As to the kind of experiment: Activity at VDR in rat osteosarcoma cells assessed as induction of 24-hydroxylase reporter gene transcription by luciferase reporter gene assay. In kind it is cell-based. The procedure, abridged: (§2)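 Rat osteosarcoma cells stably transfected with a 24-hydroxylase gene reporter plasmid; luciferase read-out. EC50 from dose–response curves = concentration raising luciferase activity by 50%. Ratio = average of analog EC50 over 1α,25-(OH)2D3 EC50. Duplicates on at least two separate occasions.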
A general note: A reporter such as luciferase makes a cellular process visible.

For test [7], the target named is T2, Vitamin D3 receptor (Rattus norvegicus). As to the kind of experiment: Ratio of compound EC50 to [3H]1-alpha,25-(OH)2D3 EC50 for VDR in rat osteosarcoma cells by 24-hydroxylase gene transcriptional activation assay. It counts as cell-based. In a few lines: as §2
Test [8] has as its system Rattus norvegicus. As to the kind of experiment: Effect on bone calcium mobilization in weanling Sprague-Dawley rat assessed as serum calcium level at 260 pmol/day, ip administered for 4 consecutive days measured 24 hrs after last dose. It counts as functional. The procedure, abridged:
(§3)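 Male weanling rats fed 0.47% Ca + AEK oil for 1 wk, then 0.02% Ca for 3 wk, then 0.47% Ca for 1 wk, then 0.02% Ca for 2 wk. Dosing during the final low-Ca week: four i.p. doses about 24 h apart. Serum Ca measured on blood from severed neck 24 h after the last dose; statistics applied.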

Test [9] deals with Rattus norvegicus. Kind of test: Effect on bone calcium mobilization in weanling Sprague-Dawley rat assessed as serum calcium level at 780 pmol/day, ip administered for 4 consecutive days measured 24 hrs after last dose. It counts as functional. The procedure, abridged: as §3
Test [10] relates to Rattus norvegicus. Kind of test: Effect on bone calcium mobilization in weanling Sprague-Dawley rat assessed as serum calcium level at 2340 pmol/day, ip administered for 4 consecutive days measured 24 hrs after last dose. It counts as functional. The procedure, abridged:
as §3

Test [11] has as its system Rattus norvegicus. As to the kind of experiment: Effect on bone calcium mobilization in weanling Sprague-Dawley rat assessed as serum calcium level at 7020 pmol/day, ip administered for 4 consecutive days measured 24 hrs after last dose. It counts as functional. The procedure, abridged: as §3
In test [12] the test system is Rattus norvegicus. As to the kind of experiment: Effect on intestinal calcium transport in weanling Sprague-Dawley rat assessed as ratio of serosal to mucosal calcium level at 260 pmol/day, ip administered for 4 consecutive days measured 24 hrs after last dose by everted gut sac method. It counts as functional. The procedure, abridged: as §1
Test [13] has as its system Rattus norvegicus. As to the kind of experiment: Effect on intestinal calcium transport in weanling Sprague-Dawley rat assessed as ratio of serosal to mucosal calcium level at 780 pmol/day, ip administered for 4 consecutive days measured 24 hrs after last dose by everted gut sac method. In kind it is functional. In a few lines:
as §1

The subject of test [14] is Rattus norvegicus. As to the kind of experiment: Effect on intestinal calcium transport in weanling Sprague-Dawley rat assessed as ratio of serosal to mucosal calcium level at 2340 pmol/day, ip administered for 4 consecutive days measured 24 hrs after last dose by everted gut sac method. In kind it is functional. In a few lines: as §1
Test [15] has as its system Rattus norvegicus. As to the kind of experiment: Effect on bone calcium mobilization in weanling Sprague-Dawley rat assessed as serum calcium level at 87 pmol/day, ip administered for 4 consecutive days measured 24 hrs after last dose. It counts as functional. In a few lines: as §3
Test [16] has as its system Rattus norvegicus. As to the kind of experiment: Effect on intestinal calcium transport in weanling Sprague-Dawley rat assessed as ratio of serosal to mucosal calcium level at 87 pmol/day, ip administered for 4 consecutive days measured 24 hrs after last dose by everted gut sac method. In kind it is functional. The procedure, abridged:
as §1

Molecules are shown by their SMILES. pEC50, pKi: −log10 of the molar value.

On to `C=C1[C@H](O)CC(=C/C=C2\CCC[C@@H]3[C@@H]([C@@H](C)CCCC(C)(C)O)CC[C@@H]23)C[C@H]1O`, for which the Ratio is given as 14.5 with Rattus norvegicus [1], 8.4 with Rattus norvegicus [12], 10 with Rattus norvegicus [13] and 8.5 in the test with Rattus norvegicus [14]. In addition, on Vitamin D3 receptor [2], the pKi (commonly the negative decadic logarithm of the Ki, by convention in mol/L) was 10.70. For the same compound, the Ratio Ki in test [3] is 0.2. The pEC50 – broadly, the EC50 on a negative log10 scale, so that one unit is a factor of ten – in the test on HL-60 [4] is 9.40; at Vitamin D3 receptor [6], 10.70. In the test with HL-60 [5], the “Ratio ED50” value is on record as 0.2. The Ratio EC50 in test [7] was determined as 0.07. Moreover, the Activity in the test on Rattus norvegicus [8] was found to be 5.7; with Rattus norvegicus [9], 6.6 mg/dL; in the test on Rattus norvegicus [10], 7.8 mg/dL; with Rattus norvegicus [11] it was 8.7 mg/dL.
With `C=C1[C@H](O)CC(=C/C=C2\CCC[C@]3(C)[C@@H]([C@@H](C)CCCC(C)(C)O)CC[C@@H]23)C[C@H]1O` [DP001], the Activity was 8.4 mg/dL in the test on Rattus norvegicus [15], 9.3 mg/dL with Rattus norvegicus [8] and 11.1 mg/dL in the test with Rattus norvegicus [9]. The Ratio is 12.3 with Rattus norvegicus [16], 11.4 in the test with Rattus norvegicus [12] and 10.9 in the test with Rattus norvegicus [13].
Regarding `C=C1/C(=C\C=C2/CCC[C@]3(C)[C@@H]([C@H](C)CCCC(C)(C)O)CC[C@@H]23)C[C@@H](O)C[C@@H]1O` [CALCITRIOL], the Activity in the test on Rattus norvegicus [15] was determined as 4.6 mg/dL; in the test on Rattus norvegicus [8], 5 mg/dL; in the test on Rattus norvegicus [9] it was 5.3 mg/dL; in the test on Rattus norvegicus [10] it was 6.9 mg/dL.
For the compound `C=C1[C@H](O)CC(=C/C=C2\CCC[C@]3(C)[C@@H](CCCCC(C)(C)O)CC[C@@H]23)C[C@H]1O`, the Ratio with Rattus norvegicus [1] is given as 7.8; with Rattus norvegicus [16], 5.6; in the test on Rattus norvegicus [12] it was 7.4; in the test on Rattus norvegicus [13], 10.2; in the test on Rattus norvegicus [14], 8.8. Moreover, the pKi at Vitamin D3 receptor [2] is 9.70. For the same compound, in [3], the Ratio Ki turned out to be 2. Moreover, the pEC50 in the test on HL-60 [4] and at Vitamin D3 receptor [6] was 9.70 in each case. Besides, in the test on HL-60 [5], the “Ratio ED50” value is 0.35. The Ratio EC50 in test [7] came to 0.67. Further, the Activity with Rattus norvegicus [15] came out at 4.3 mg/dL; in the test with Rattus norvegicus [8], 4.6 mg/dL; in the test with Rattus norvegicus [9], 4.9 mg/dL; with Rattus norvegicus [10], 5.3 mg/dL; with Rattus norvegicus [11] it was 5.1 mg/dL.
Take `C=C1[C@H](O)CC(=C/C=C2\CCC[C@@H]3[C@@H](CCCCC(C)(C)O)CC[C@@H]23)C[C@H]1O`: the Ratio is given as 11.4 in the test on Rattus norvegicus [1], 7.2 in the test on Rattus norvegicus [16], 2.3 in the test on Rattus norvegicus [12] and 7.5 in the test with Rattus norvegicus [14]. In addition, the pKi on Vitamin D3 receptor [2] is 10.00. For the same compound, in test [3], the Ratio Ki turned out to be 1. For the same compound, the pEC50 is 9.52 with HL-60 [4] and 10.22 on Vitamin D3 receptor [6]. For the same compound, the “Ratio ED50” value in the test with HL-60 [5] was 0.15. Besides, the Ratio EC50 in [7] was found to be 0.2. The Activity in the test with Rattus norvegicus [15] was determined as 4 mg/dL; in the test on Rattus norvegicus [8] it was 4.3 mg/dL; in the test on Rattus norvegicus [10], 6.1 mg/dL; in the test on Rattus norvegicus [11] it was 6.5 mg/dL.
